Ecoli tolC: growth inhibitors of E. coli tolC mutant, primary screen, strain BW25113 ΔtolC::kan, 384-well; OD615; growth inhibition, % at 10 µM (by protocol); actives 2.2% (n = 65,000);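 active = growth inhibition at or above a cutoff equal to the mean over every tested compound plus 3 SD, cut at about 60% in these data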;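 note: growth measured after 20 h incubation at 37 °C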
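Test system: tolC-deleted E. coli BW25113 | Medium: LB with kanamycin 50 µg/mL | Compound dosing: Single concentration, 10 µM final per compound | Schedule: 37 °C, 20 h exposure | Measured by: OD at 615 nm | Evaluation: Percent growth inhibition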
Ecoli WT expand: growth inhibitors of wild-type E. coli, primary screen, strain BW25113, expanded library, OD600; AID 710, 2007; actives 0.15% (n = 98,000); OD600 absorbance; growth inhibition, % at 100 µM;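 active = growth inhibition above about 50% at one test dose, limit read from the data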;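 note: growth measured after 20 h incubation at 37 °C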
MMP13 inh: human MMP13 inhibitors, primary screen, biochemical, FRET peptide cleavage. MMP-13 fTHP FRET cleavage, Mca fluorescence. inhibition, % at 4 µM. actives 0.07% (n = 65,000);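 active = inhibition above the mean of compound-free control plate wells plus 3 SD, cut at about 14% in these data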;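 note: 0% = DMSO wells and 100% = wells with reference MMP-13 inhibitor after basal subtraction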
E coli RNAP: E. coli RNAP inhibitors, biochemical; actives 0.2% (n = 62,000); E. coli RNA polymerase, fluorescence transcription assay; inhibition, %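 (tested at 10 µM)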; in the data active = inhibition above about 20%;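 note: 0% = enzyme without compound and 100% = no enzyme blank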
HePTP inh: inhibitors of human HePTP phosphatase, primary screen, biochemical, absorbance, leukemia target; Tyrosine-protein phosphatase non-receptor type 7 (Homo sapiens), P35236; recombinant HePTP phosphatase activity, OD absorbance; inhibition, % at 20 µM; actives 0.64% (n = 110,000); in the data active = inhibition above about 50%;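 note: plate controls were vehicle for no effect and reference inhibitor for full effect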
Target sequence (P35236 whole entry, looked up): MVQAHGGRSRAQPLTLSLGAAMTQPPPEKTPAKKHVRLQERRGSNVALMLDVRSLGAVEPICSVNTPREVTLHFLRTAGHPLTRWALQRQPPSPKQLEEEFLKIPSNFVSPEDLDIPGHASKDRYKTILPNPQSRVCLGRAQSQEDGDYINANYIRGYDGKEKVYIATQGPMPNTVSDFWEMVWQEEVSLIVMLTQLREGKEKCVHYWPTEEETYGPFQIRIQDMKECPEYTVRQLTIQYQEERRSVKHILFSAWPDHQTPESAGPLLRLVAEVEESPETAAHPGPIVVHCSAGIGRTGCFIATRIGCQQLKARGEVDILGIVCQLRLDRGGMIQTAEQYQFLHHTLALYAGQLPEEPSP
AP ELISA ortho: alternative complement pathway inhibitors, primary screen, biochemical, ELISA, human serum, orthogonally pooled compounds; inhibition, % at 5 µM; LPS-coated ELISA, C3 deposition; tested in compound mixtures; AID 1235, 2008; actives 0.08% (n = 62,000);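 active = inhibition above 30% in each of the two pooled mixtures holding the compound, so the lower value exceeds 30%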;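 note: 0% = serum in Mg-EGTA without compound and 100% = EDTA serum blank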
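Test system: human serum alternative complement pathway, C3 deposition on LPS-coated wells; also added: Plate-bound LPS; doses: 5 µM per compound in ten-compound mixtures; schedule: 1 h at 37 °C; detection: Anti-C3 ELISA, OD 450 nm; evaluation: percent inhibition of C3 deposition onto LPS; repeats: two pool placements per compound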
Numbers without * were called inactive; . = no result shown. The sample as a whole holds a higher share of hits than the screen did.

SMILES	Ecoli tolC	Ecoli WT expand	MMP13 inh	E coli RNAP	HePTP inh	AP ELISA ortho
Cc1cc(Nc2ccccc2)n(C(=O)c2ccc([N+](=O)[O-])cc2)n1	.	.	.	.	7	.
CCOC(=O)c1cccc(NC(=O)Nc2cc(OC)ccc2OC)c1	83*	4	-1	14	9	5
O=C(/C=C/c1ccc([N+](=O)[O-])cc1)NC(=S)Nc1ccccc1Cl	.	.	.	.	-27	.
CCCc1cc(-c2[nH]ncc2-c2ccc(C(=O)OCC)o2)c(O)cc1O	43	1	-25	3	8	16
Cc1ccc(C(=O)NC(=S)NCCCN2CCOCC2)cc1	.	.	.	.	103*	.
COc1ccc(O)c(/C=N/c2ncn[nH]2)c1	.	.	.	.	14	.
O=C(Nc1nnc(-c2ccc3c(c2)CCCC3)o1)C1COc2ccccc2O1 (stereo unspecified)	100*	0	-6	8	6	13
Clc1ccc2oc(-c3ccccn3)nc2c1	-4	4	-20	9	1	38*
O=C(Nc1cccc(S(=O)(=O)c2cccc(NC(=O)C3CC3)c2)c1)C1CC1	94*	10	-5	10	3	7
COc1ccc(Nc2nc(N3CCCC3)c3ccccc3n2)cc1	76*	20	-6	2	10	4
CCCCOc1ccc(S(=O)(=O)N2CCCCCC2)cc1	62*	9	7	.	-4	21
O=C(NC(=S)NNc1nc(-c2ccccc2)cs1)c1cc2ccccc2oc1=O	.	.	.	.	99*	.
O=C(Nc1ccccc1)N1CCCC(c2nc(-c3ccc(F)cc3)no2)C1 (stereo unspecified)	.	-14	.	.	.	.
CCn1c(SC)nnc1-c1sc2cc(Cl)ccc2c1Cl	77*	-7	-1	11	8	-6
COc1ccc(-c2cc(C(=O)N3CCCc4ccccc43)no2)cc1	63*	-17	4	-2	-2	-2
CCCCNC(=O)c1sc(=S)n2c1[nH]c(=O)c1ccccc12	100*	11	6	6	-9	-4
O=C1/C(=C\c2cccs2)CC2CC1C/C(=C/c1cccs1)C2=O	.	.	.	.	6	.
Cc1c(Cl)ccc2c(N=Nc3ccccn3)c(O)[nH]c12	.	.	.	.	7	.
CCOC(=O)N1CCN(c2nc(N(c3ccccc3)c3ccccc3)nc(-n3ccnc3)n2)CC1	66*	.	-1	-1	6	20
Cc1ccc(OCc2nc(C#N)c(N3CCN(Cc4ccccc4)CC3)o2)cc1	64*	-17	1	4	-8	-36
CCOC(=O)/C(=C/C=C/N(C1CCCCC1)C1CCCCC1)C(C)=O	.	.	.	.	-2	.
CC(=O)c1ccc2c(c1)C1C=CCC1C(c1ccncc1)N2 (stereo unspecified)	.	5	.	.	.	.
O=C(O)CCC(NS(=O)(=O)c1ccc(-c2ccccc2)cc1)C(=O)O (stereo unspecified)	-5	-1	50*	3	-4	6
O=c1cc(O)c2c(=O)n3c4c(cccc4c2o1)CCC3	96*	.	1	-4	-6	13
O=C(C1CCN(Cc2cc(Cl)ccc2O)CC1)N1CCN(Cc2ccccc2)CC1	95*	4	3	10	-5	-12
SMILES	Ecoli tolC	Ecoli WT expand	MMP13 inh	E coli RNAP	HePTP inh	AP ELISA ortho
Cc1ccc(C)n1-n1cnc2sc(-c3ccccc3)cc2c1=O	88*	-15	2	2	1	10
COc1c(Cl)ccc(Cl)c1C(=O)Nc1cccc(Br)c1	.	.	.	.	0	.
CC(NS(=O)(=O)c1ccc(Cl)cc1)C(c1cccs1)N1CCN(C)CC1 (stereo unspecified)	-4	.	0	.	.	.
COc1ccc(-c2cc(C(=O)N3CCCc4ccccc43)no2)cc1OC	39	-12	-4	-1	5	15
CCn1c(CNc2cccc(Cl)c2)nnc1SCC(=O)OC1CCCCC1	60*	-10	1	-2	7	2
COc1ccc(-c2nnc(SCC#CCO)o2)cc1OC	-26	-1	2	4	7	9
Cc1nc(C)c(/C(O)=C/c2nc3ccc([N+](=O)[O-])cc3oc2=O)s1	.	.	.	.	1	.
CCc1cccc(NC(=O)c2ccc(NS(=O)(=O)c3c(C)noc3C)cc2)c1	77*	14	1	-6	-11	-7
Cc1ccc2[nH]c(=O)c(CN(Cc3ccc4c(c3)OCO4)Cc3nnnn3C3CCCC3)cc2c1	62*	-8	2	3	5	11
C=CCNc1ncnc2c1[nH]c1ccc(C)cc12	90*	82*	-67	3	-8	-16
O=C(COC(=O)c1cccc(C#Cc2ccccc2)c1)c1ccc([N+](=O)[O-])cc1	.	.	.	.	9	.
O=C(Nc1nnc(-c2ccc(Cl)cc2)o1)NC1CCCCC1	.	-6	.	.	.	.
CCOC(=O)c1ccc(N2NC(=O)/C(=C/c3ccc(C=O)cc3)C2=O)cc1	.	.	.	.	96*	.
Cc1nc(Nc2ccccc2)c(C(F)(F)F)c(C(F)(F)C(F)(F)F)n1	.	.	.	.	8	.
CCCc1c(C(=O)OCC)[nH]c2c1C(=O)CCC2	46	2	-1	2	4	23
CCOc1ccc(-c2cc(C)n3nc(C(N)=O)cc3n2)cc1	.	10	.	.	18	.
COc1cc(C(=S)N2CCOCC2)ccc1OCc1ccccc1	.	.	.	.	9	.
COc1ccc(S(=O)(=O)Nn2cnnc2)cc1	.	.	.	.	-4	.
OCC#CCSc1nnc(-c2ccc(Br)cc2)o1	0	7	7	40*	0	8
COc1ccc(OCC(O)Cn2c(=N)n(Cc3ccccc3)c3ccccc32)cc1 (stereo unspecified)	66*	25	4	7	5	1
CCOC(=O)c1ccc(N2NC(=O)/C(=C/c3cc(Br)ccc3O)C2=O)cc1	.	.	.	.	75*	.
Cc1ccc(S(=O)(=O)Nc2nc3ccccc3nc2NCc2ccco2)cc1	20	0	-19	5	4	-12
Cc1noc(C)c1S(=O)(=O)Nc1ccc(C(=O)N2CCN(c3cccc(Cl)c3)CC2)cc1	.	0	.	.	.	.
O=C(Nc1nc2ccccc2n1CCOc1ccc(Cl)cc1)c1ccco1	77*	1	1	1	9	11
Cc1ccc(C(=O)Nc2nc(-c3ccccc3)c(C)s2)cc1	.	.	.	.	5	.
SMILES	Ecoli tolC	Ecoli WT expand	MMP13 inh	E coli RNAP	HePTP inh	AP ELISA ortho
Oc1cc(OCc2ccccc2Cl)ccc1-c1[nH]ncc1-c1ccccc1	.	.	.	.	-1	.
COc1ccc(C(O)(CNCc2ccccc2)c2ccc(Br)cc2)cc1 (stereo unspecified)	.	.	.	.	11	.
Cc1ccc(NC(=O)CN(C)S(=O)(=O)c2cccc3nsnc23)cc1Cl	74*	-9	8	6	7	2
Cc1cccc(-c2noc(CN(C(=O)CCc3ccccc3)C(C)C)n2)c1	76*	0	-4	1	6	20
C=CCc1cccc(/C=N/N=C2/NC(=O)CS2)c1O	.	.	.	.	-10	.
CCOC(=O)c1ccc(-c2ccc(/C=C3\Sc4ccccc4C3=O)o2)cc1	.	.	.	.	-24	.

Source: PubChem (several laboratories)
